Assay results published in ChEMBL document CHEMBL1772977, “Synthesis and biological evaluation of novel 4-benzylpiperazine ligands for sigma-1 receptor imaging” (Bioorg Med Chem, 2011).

Key:
[1] = Displacement of [3H]ditolylguanidine from sigma 2 receptor in rat liver membrane by competitive binding assay; format: cell membranes
Outline: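 Sigma-2 competition binding used rat liver membranes with [3H]ditolylguanidine as radioligand. 10 µM dextrallorphan was present to mask sigma-1 sites. Ki was derived by Cheng–Prusoff from at least three independent experiments, each in triplicate, and is reported as mean ± SD.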

[2] = molecular target: Sigma non-opioid intracellular receptor 1 (Rattus norvegicus, UniProt Q9R0C9); test: Displacement of (+)-[3H]pentazocine from sigma 1 receptor in rat brain membranes by competitive binding assay; format: cell membranes
Outline: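 Sigma-1 competition binding used rat brain membranes as receptor material with (+)-[3H]pentazocine as radioligand. Ki was derived by Cheng–Prusoff from at least three independent experiments, each in triplicate, and is reported as mean ± SD.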

Sequence of Sigma non-opioid intracellular receptor 1 (Q9R0C9 whole entry): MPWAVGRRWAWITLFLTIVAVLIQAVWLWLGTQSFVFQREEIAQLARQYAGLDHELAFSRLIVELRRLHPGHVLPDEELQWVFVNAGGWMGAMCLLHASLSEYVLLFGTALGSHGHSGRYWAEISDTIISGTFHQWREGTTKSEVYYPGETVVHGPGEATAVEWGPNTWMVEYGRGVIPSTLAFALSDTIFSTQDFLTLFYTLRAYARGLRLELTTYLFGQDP

SMILES | Ki [1] [nM] | Ki [2] [nM]
Fc1ccc(CN2CCN(Cc3ccc4c(c3)OCO4)CC2)cc1 | 52.2 | 0.85
Brc1ccc(CN2CCN(Cc3ccc4c(c3)OCO4)CC2)cc1 | 40.5 | 0.78
Ic1ccc(CN2CCN(Cc3ccc4c(c3)OCO4)CC2)cc1 | 61.1 | 0.8
